Test results published in ChEMBL document CHEMBL1158389, “Highly twisted adamantyl arotinoids: synthesis, antiproliferative effects and RXR transactivation profiles” (Eur J Med Chem, 2009).
The source made the active and inactive calls. The rule behind the calls is not given here.

Experiments:
[1] = molecular target: T1, Retinoic acid receptor alpha (Homo sapiens) (UniProt P10276); assay: Inhibition of transactivation activity of Gal4-LBD fused human RARalpha (156 to 454) transfected in atRA-stimulated african green monkey CV1 cells at 4 uM after 6 hrs by Dual-light chemiluminescent assay; format: cell-based; details: CV-1
T1 sequence (whole entry): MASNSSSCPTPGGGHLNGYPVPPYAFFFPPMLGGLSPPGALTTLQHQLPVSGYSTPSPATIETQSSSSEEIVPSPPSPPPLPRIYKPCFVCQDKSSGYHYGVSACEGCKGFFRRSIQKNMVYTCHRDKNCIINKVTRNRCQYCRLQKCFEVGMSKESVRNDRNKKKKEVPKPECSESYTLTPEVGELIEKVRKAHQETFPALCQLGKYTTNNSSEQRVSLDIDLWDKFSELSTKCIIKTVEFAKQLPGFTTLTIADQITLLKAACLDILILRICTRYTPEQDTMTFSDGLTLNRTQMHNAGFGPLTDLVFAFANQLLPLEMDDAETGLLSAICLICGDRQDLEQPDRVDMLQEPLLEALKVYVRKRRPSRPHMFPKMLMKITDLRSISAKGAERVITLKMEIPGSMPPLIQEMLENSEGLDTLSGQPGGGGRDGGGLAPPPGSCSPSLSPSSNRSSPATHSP
Method in brief: (§1)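 Gal4 DBD (1–147) was fused to hRARα (156–462) or hRARβ (169–448) LBD. CV-1 cells (20,000/well) were co-transfected with 10 ng Gal4-LBD, 100 ng UAS-luciferase and 25 ng β-gal vector. After 16 h the medium was replaced with medium containing 5% charcoal-treated FBS. Cells got atRA plus test compound at 10-, 40- or 200-fold excess (0.2, 0.8, 4 μM) for 6 h. Luciferase and β-galactosidase were read by chemiluminescence.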

A549 = assay: Antiproliferative activity against human A549 cells at 4 uM after 72 hrs by MTT assay; format: functional; details: A549, 72 h
Method in brief: (§2)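 Epithelial cancer lines came from ATCC and were seeded the day before in complete medium: PC-3, SkOV3 and A549 at 3,000/well; MiaPaCa-2 and BxPC-3 at 4,000; T-47D and MDA-MB-468 at 5,000. Medium was switched to 0.5% FBS just before exposure to 4 μM. Read-out was MTT (4 h, 37 °C), SDS/HCl solubilisation, A595 minus cell-free blank. Growth inhibition was taken versus DMSO (≤0.1% v/v) controls, ≥2 experiments in triplicate.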

BXPC-3 = assay: Antiproliferative activity against human BxPC3 cells at 4 uM after 48 hrs by MTT assay; format: functional; details: BXPC-3, 48 h; method in brief: as §2
[2] = molecular target: T1, Retinoic acid receptor alpha (Homo sapiens); assay: Transactivation of Gal4-LBD fused human RARalpha (156 to 454) transfected in african green monkey CV1 cells assessed as luciferase activity at 2 uM after 6 hrs by Dual-light chemiluminescent assay; format: cell-based; details: CV-1
[3] = molecular target: T1, Retinoic acid receptor alpha (Homo sapiens); assay: Inhibition of transactivation activity of Gal4-LBD fused human RARalpha (156 to 454) transfected in atRA-stimulated african green monkey CV1 cells at 0.2 uM after 6 hrs by Dual-light chemiluminescent assay; format: cell-based; details: CV-1, 0.2 uM; method in brief: as §1
PC-3 = assay: Antiproliferative activity against human PC3 cells at 4 uM after 48 hrs by MTT assay; format: functional; details: PC-3, 48 h; method in brief: as §2
[4] = molecular target: T2, Retinoic acid receptor beta (Homo sapiens) (UniProt P10826); assay: Transactivation of Gal4-LBD fused human RARbeta (169 to 448) transfected in african green monkey CV1 cells assessed as luciferase activity at 2 uM after 6 hrs by Dual-light chemiluminescent assay; format: cell-based; details: CV-1
T2 sequence (whole entry): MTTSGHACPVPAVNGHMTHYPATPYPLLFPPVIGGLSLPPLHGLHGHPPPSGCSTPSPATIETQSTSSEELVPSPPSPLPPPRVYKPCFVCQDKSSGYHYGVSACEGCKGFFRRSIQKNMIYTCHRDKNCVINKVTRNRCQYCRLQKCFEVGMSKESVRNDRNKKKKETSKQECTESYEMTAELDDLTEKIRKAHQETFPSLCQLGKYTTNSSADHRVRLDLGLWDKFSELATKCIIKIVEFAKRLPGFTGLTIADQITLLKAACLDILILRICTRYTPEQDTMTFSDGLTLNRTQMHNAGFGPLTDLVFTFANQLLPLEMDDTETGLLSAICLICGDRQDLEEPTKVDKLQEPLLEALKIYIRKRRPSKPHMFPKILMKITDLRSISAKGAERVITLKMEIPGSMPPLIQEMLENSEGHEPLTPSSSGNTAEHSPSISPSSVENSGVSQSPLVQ
Method in brief: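 Transfected CV-1 cells carried Gal4-LBD constructs: hRARα 156–462, hRARβ 169–448, hRARγ 178–454 or mRXRα 218–467. Transfection used 10 ng Gal4-LBD, 100 ng UAS-luciferase and 25 ng β-gal vector. After 16 h the medium was changed to 5% charcoal-treated FBS. Cells were stimulated with 2 μM analog for 6 h (RARα, RARβ, RXRα) or 20 h (RARγ). Reference agonists were 1 μM atRA (RARα) and 1 μM 9cRA (RXRα). Luciferase and β-galactosidase were read by chemiluminescence.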

MIA PaCa-2 = assay: Antiproliferative activity against human MIAPaCa2 cells at 4 uM after 48 hrs by MTT assay; format: functional; details: MIA PaCa-2, 48 h; method in brief: as §2
T47D = assay: Antiproliferative activity against human T47D cells at 4 uM after 48 hrs by MTT assay; format: functional; method in brief: as §2
[5] = molecular target: T2, Retinoic acid receptor beta (Homo sapiens); assay: Inhibition of transactivation activity of Gal4-LBD fused human RARbeta (169 to 448) transfected in atRA-stimulated african green monkey CV1 cells at 4 uM after 6 hrs by Dual-light chemiluminescent assay; format: cell-based; details: CV-1; method in brief: as §1
[6] = molecular target: T3, Retinoic acid receptor gamma (Homo sapiens) (UniProt P13631); assay: Inhibition of transactivation activity of Gal4-LBD fused human RARgamma (178 to 454) transfected in atRA-stimulated african green monkey CV1 cells at 4 uM after 20 hrs by Dual-light chemiluminescent assay; details: CV-1
T3 sequence (whole entry): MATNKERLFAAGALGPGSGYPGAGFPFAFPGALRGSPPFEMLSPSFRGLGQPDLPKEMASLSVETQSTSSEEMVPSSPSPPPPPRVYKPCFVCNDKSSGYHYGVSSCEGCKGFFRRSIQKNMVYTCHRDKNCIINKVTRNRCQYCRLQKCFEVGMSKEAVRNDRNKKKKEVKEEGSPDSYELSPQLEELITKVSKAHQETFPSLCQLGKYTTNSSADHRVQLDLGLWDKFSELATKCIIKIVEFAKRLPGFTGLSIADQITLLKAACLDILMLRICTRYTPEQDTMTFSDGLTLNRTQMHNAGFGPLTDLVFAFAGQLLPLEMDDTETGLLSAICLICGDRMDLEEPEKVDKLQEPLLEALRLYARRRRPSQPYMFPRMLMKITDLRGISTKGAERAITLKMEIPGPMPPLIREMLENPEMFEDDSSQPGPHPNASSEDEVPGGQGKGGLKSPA

MDA-MB-468 = assay: Antiproliferative activity against human MDA-MB-468 cells at 4 uM after 48 hrs by MTT assay; format: functional; details: MDA-MB-468, 48 h; method in brief: as §2

In the case of `COCCOCOc1cc(C)c(-c2ccc3cc(C(=O)O)ccc3c2Cl)cc1C12CC3CC(CC(C3)C1)C2`, the inhibition [1] is reported as 27%, the inhibition at 4 µM (A549) is reported as 88.1% and the inhibition at 4 µM (BXPC-3) is reported as 70.2%. For the same compound, the Activity [2] was “inactive”, the inhibition [3] was “inactive” and the inhibition at 4 µM (PC-3) was 97.6%. For the same compound, the Activity [4] was “inactive”, the inhibition at 4 µM (MIA PaCa-2) was 63.7% and the inhibition at 4 µM (T47D) was 46.1%. For the same compound, the Activity [5] was “inactive”, the Activity [6] was “inactive” and the inhibition at 4 µM (MDA-MB-468) was 49.9%.

Work on `COCCOCOc1cc(C)c(-c2ccc(CC(=O)O)cc2Cl)cc1C12CC3CC(CC(C3)C1)C2` yielded an inhibition [1] of 43.7%, an inhibition at 4 µM (A549) of 7.9% and an inhibition at 4 µM (BXPC-3) of 14%. For the same compound, the Activity [2] was “inactive”, the inhibition [3] was “inactive” and the inhibition at 4 µM (PC-3) was 52.2%. For the same compound, the Activity [4] was “inactive”, the inhibition at 4 µM (MIA PaCa-2) was 6.3% and the inhibition at 4 µM (T47D) was 27.6%. For the same compound, the Activity [5] was “inactive”, the Activity [6] was “inactive” and the inhibition at 4 µM (MDA-MB-468) was 25.3%.
